The target of assay [1] is Telomerase reverse transcriptase (Homo sapiens, UniProt O14746). Kind of assay: Inhibitory activity of telomerase was measured using the TRAP assay. In a few lines:
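Cell-free modified TRAP with extracts from exponentially growing A2780 ovarian carcinoma cells. 0.04 μg protein was incubated with TS primer, dNTPs (50 μM each) and [α-32P]dCTP in TRAP buffer (pH 8.3, 68 mM KCl) ± agent, up to 50 μM final, for 20 min at 25 °C. Then 80 °C for 5 min, CX primer plus Taq, 31 PCR cycles. Products read by gel phosphorimaging/autoradiography or filter scintillation counting. IC50 taken as 50% inhibition relative to controls.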

Another assay has as its system A2780. Kind of assay: In vitro cytotoxicity against A2780 ovarian cells using the sulforhodamine B(SRB) assay. Type of assay: functional, cell-based. The note with it: Homo sapiens. Put shortly: (§1)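 SRB growth assay. 3000–6000 cells were seeded and attached overnight. Agents were dissolved at 500 μM in water and added in quadruplicate at final 0.05, 0.25, 1, 5 and 25 μM. After 96 h, cells were fixed with cold 10% TCA and stained with 0.4% SRB. A540 was expressed as percent of untreated control and the 50% growth-inhibitory concentration was derived.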

The next assay has as its system SK-OV-3. Kind of assay: In vitro cytotoxicity against SKOV-3 ovarian cells using the sulforhodamine B(SRB) assay. Format: functional, cell-based. As to conditions: Homo sapiens. Put shortly: as §1
Another assay deals with CH1. Kind of assay: In vitro cytotoxicity against CH1 ovarian cells using the sulforhodamine B(SRB) assay. Type of assay: functional, cell-based. The note with it: Homo sapiens. In a few lines:
as §1

Sequence of Telomerase reverse transcriptase (O14746 whole entry): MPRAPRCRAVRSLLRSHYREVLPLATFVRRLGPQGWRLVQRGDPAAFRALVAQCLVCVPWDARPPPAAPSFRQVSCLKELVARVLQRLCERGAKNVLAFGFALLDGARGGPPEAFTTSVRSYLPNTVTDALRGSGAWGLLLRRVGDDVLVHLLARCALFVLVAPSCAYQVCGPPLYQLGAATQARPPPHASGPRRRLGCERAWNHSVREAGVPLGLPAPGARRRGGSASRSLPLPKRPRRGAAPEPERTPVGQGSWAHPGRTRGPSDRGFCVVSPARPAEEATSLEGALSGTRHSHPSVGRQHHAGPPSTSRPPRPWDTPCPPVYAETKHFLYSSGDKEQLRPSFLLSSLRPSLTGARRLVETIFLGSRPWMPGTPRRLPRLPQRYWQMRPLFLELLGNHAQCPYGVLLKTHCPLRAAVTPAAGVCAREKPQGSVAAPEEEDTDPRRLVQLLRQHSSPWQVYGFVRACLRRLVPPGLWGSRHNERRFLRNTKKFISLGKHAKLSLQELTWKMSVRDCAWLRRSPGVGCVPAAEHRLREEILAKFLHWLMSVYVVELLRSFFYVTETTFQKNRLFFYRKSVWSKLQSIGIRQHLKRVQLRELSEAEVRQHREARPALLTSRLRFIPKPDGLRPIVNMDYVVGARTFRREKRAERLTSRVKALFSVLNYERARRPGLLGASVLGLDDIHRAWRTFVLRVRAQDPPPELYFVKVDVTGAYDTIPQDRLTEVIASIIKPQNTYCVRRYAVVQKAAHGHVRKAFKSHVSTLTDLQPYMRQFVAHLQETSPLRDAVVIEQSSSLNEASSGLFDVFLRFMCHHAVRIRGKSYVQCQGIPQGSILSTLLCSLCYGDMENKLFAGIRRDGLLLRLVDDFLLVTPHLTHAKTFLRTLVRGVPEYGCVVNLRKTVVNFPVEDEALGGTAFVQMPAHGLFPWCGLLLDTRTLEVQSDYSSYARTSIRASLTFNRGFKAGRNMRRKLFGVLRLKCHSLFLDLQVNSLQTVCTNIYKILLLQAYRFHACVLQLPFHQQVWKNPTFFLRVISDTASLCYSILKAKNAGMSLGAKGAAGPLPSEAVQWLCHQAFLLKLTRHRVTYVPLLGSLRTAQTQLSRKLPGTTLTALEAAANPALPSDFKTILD

With `C[N+](C)(C)CCC(=O)Nc1ccc(NC(=O)CC[N+](C)(C)C)c2c1C(=O)c1ccccc1C2=O`, in assay [1], the IC50 came to 7000 nM.
As to `CCN(CC)CCC(=O)Nc1ccc(NC(=O)CCN(CC)CC)c2c1C(=O)c1ccccc1C2=O`, the half-maximal inhibitory concentration (IC50) was determined as 200 nM in the assay on A2780, 1400 nM in the assay on SK-OV-3 and 260 nM in the assay with CH1.
With `C[N+]1(CCC(=O)Nc2cccc3c2C(=O)c2cccc(NC(=O)CC[N+]4(C)CCOCC4)c2C3=O)CCOCC1`, the half-inhibitory concentration (IC50) turned out to be 1900 nM in the assay on A2780, 13200 nM in assay [1], 2900 nM with SK-OV-3 and 1800 nM in the assay with CH1.
The corresponding values for `C[N+]1(CCC(=O)Nc2ccc(NC(=O)CC[N+]3(C)CCCC3)c3c2C(=O)c2ccccc2C3=O)CCCC1` are 1500 nM, 5000 nM, 37000 nM and 4500 nM.
As for `O=C(CCN1CCCC1)Nc1cccc2c1C(=O)c1cccc(NC(=O)CCN3CCCC3)c1C2=O`, the values for the IC50 in the assay with A2780, in the assay with SK-OV-3 and in the assay with CH1 were 320 nM, 530 nM and 360 nM, respectively.
`C[N+]1(CCC(=O)Nc2ccc3c(c2)C(=O)c2ccc(NC(=O)CC[N+]4(C)CCCC4)cc2C3=O)CCCC1`: the values for the IC50 in the assay on A2780, with SK-OV-3 and with CH1 were 560 nM, 2000 nM and 1350 nM, respectively.
Regarding `O=C(CCN1CCOCC1)Nc1cccc2c1C(=O)c1c(NC(=O)CCN3CCOCC3)cccc1C2=O`, the IC50 was more than 25000 nM in the assay on A2780, more than 50000 nM in assay [1], more than 25000 nM in the assay on SK-OV-3 and 21500 nM with CH1.
`C[N+]1(CCC(=O)Nc2cccc3c2C(=O)c2c(NC(=O)CC[N+]4(C)CCCC4)cccc2C3=O)CCCC1`: the 50% inhibitory concentration (IC50) in the assay on A2780 worked out at 600 nM; in assay [1] it was 8200 nM; with SK-OV-3, 5000 nM; in the assay with CH1 it was 1680 nM.
For `CC[N+](C)(CC)CCC(=O)Nc1ccc(NC(=O)CC[N+](C)(CC)CC)c2c1C(=O)c1ccccc1C2=O`, the half-maximal inhibitory concentration (IC50) in the assay on A2780 was 4250 nM; in assay [1] it was 3100 nM; with SK-OV-3, more than 25000 nM; with CH1, 6300 nM.
Regarding `C[N+]1(CCC(=O)Nc2cccc3c2C(=O)c2cccc(NC(=O)CC[N+]4(C)CCCCC4)c2C3=O)CCCCC1`, the concentration for half-maximal inhibition (IC50) with A2780 came out at 2000 nM; in assay [1], 8600 nM; in the assay on SK-OV-3, 8300 nM; with CH1 it was 2100 nM.
For the molecule `O=C(CCN1CCCCC1)Nc1cccc2c1C(=O)c1c(NC(=O)CCN3CCCCC3)cccc1C2=O`, the IC50 stood at 540 nM with A2780, 3700 nM in assay [1], 2350 nM in the assay on SK-OV-3 and 1950 nM in the assay with CH1.
On the same counts, the results for `O=C(CCN1CCOCC1)Nc1cccc2c1C(=O)c1cccc(NC(=O)CCN3CCOCC3)c1C2=O` are more than 25000 nM, more than 50000 nM, more than 25000 nM and more than 25000 nM.
On the same counts, the results for `C[N+]1(CCC(=O)Nc2cccc3c2C(=O)c2c(NC(=O)CC[N+]4(C)CCOCC4)cccc2C3=O)CCOCC1` are 510 nM, 10000 nM, 2600 nM and 580 nM.
The corresponding values for `CCN(CC)CCC(=O)Nc1cccc2c1C(=O)c1cccc(NC(=O)CCN(CC)CC)c1C2=O` are 320 nM, 2700 nM, 620 nM and 320 nM.
On to `C[N+](C)(C)CCC(=O)Nc1ccc2c(c1)C(=O)c1cc(NC(=O)CC[N+](C)(C)C)ccc1C2=O`, for which the IC50 with A2780 was 440 nM; in assay [1], 14500 nM; in the assay with SK-OV-3 it was 4000 nM; in the assay on CH1 it was 1300 nM.
`O=C(CCN1CCCC1)Nc1ccc2c(c1)C(=O)c1cc(NC(=O)CCN3CCCC3)ccc1C2=O`: the IC50 with A2780 stood at 1200 nM; in assay [1], 2000 nM; with SK-OV-3, 2300 nM; in the assay on CH1, 1800 nM.
As for `O=C(CCN1CCCCC1)Nc1cccc2c1C(=O)c1cccc(NC(=O)CCN3CCCCC3)c1C2=O`, the 50% inhibitory concentration (IC50) in the assay on A2780 was found to be 435 nM; in assay [1], 2300 nM; in the assay on SK-OV-3, 820 nM; in the assay with CH1 it was 420 nM.
On the same counts, the results for `CN(C)CCC(=O)Nc1cccc2c1C(=O)c1c(NC(=O)CCN(C)C)cccc1C2=O` are 330 nM, 6400 nM, 1650 nM and 1350 nM.
On the same counts, the results for `C[N+]1(CCC(=O)Nc2ccc3c(c2)C(=O)c2cc(NC(=O)CC[N+]4(C)CCOCC4)ccc2C3=O)CCOCC1` are 520 nM, 16500 nM, 2950 nM and 1100 nM.
On the same counts, the results for `CC[N+](C)(CC)CCC(=O)Nc1cccc2c1C(=O)c1c(NC(=O)CC[N+](C)(CC)CC)cccc1C2=O` are 550 nM, 7500 nM, 4600 nM and 1650 nM.
For the molecule `C[N+](C)(C)CCC(=O)Nc1cccc2c1C(=O)c1cccc(NC(=O)CC[N+](C)(C)C)c1C2=O`, the IC50 in the assay on A2780 was determined as 1700 nM; in assay [1] it was 13200 nM; with SK-OV-3 it was 5800 nM; in the assay with CH1, 1750 nM.
The corresponding values for `CCN(CC)CCC(=O)Nc1cccc2c1C(=O)c1c(NC(=O)CCN(CC)CC)cccc1C2=O` are 640 nM, 4200 nM, 5200 nM and 5300 nM.
As for `CC[N+](C)(CC)CCC(=O)Nc1ccc2c(c1)C(=O)c1ccc(NC(=O)CC[N+](C)(CC)CC)cc1C2=O`, the figures for the concentration for half-maximal inhibition (IC50) in the assay on A2780, in the assay with SK-OV-3 and in the assay on CH1 were 2100 nM, 6400 nM and 1900 nM, respectively.
On to `C[N+]1(CCC(=O)Nc2ccc3c(c2)C(=O)c2cc(NC(=O)CC[N+]4(C)CCCC4)ccc2C3=O)CCCC1`, for which the IC50 in the assay on A2780 turned out to be 480 nM; in assay [1] it was 16000 nM; with SK-OV-3, 4700 nM; with CH1, 1600 nM.
With `C[N+]1(CCC(=O)Nc2ccc3c(c2)C(=O)c2cc(NC(=O)CC[N+]4(C)CCCCC4)ccc2C3=O)CCCCC1`, the 50% inhibitory concentration (IC50) with A2780 was found to be 180 nM; in assay [1], 7800 nM; in the assay with SK-OV-3 it was 2200 nM; with CH1, 1050 nM.
For `O=C(CCN1CCOCC1)Nc1ccc2c(c1)C(=O)c1ccc(NC(=O)CCN3CCOCC3)cc1C2=O`, the 50% inhibitory concentration (IC50) is more than 25000 nM in the assay on A2780, more than 25000 nM in the assay on SK-OV-3 and 14000 nM in the assay on CH1.
`C[N+]1(CCC(=O)Nc2cccc3c2C(=O)c2c(NC(=O)CC[N+]4(C)CCCCC4)cccc2C3=O)CCCCC1`: the half-inhibitory concentration (IC50) in the assay on A2780 was 520 nM; in assay [1], 7800 nM; in the assay on SK-OV-3, 4600 nM; in the assay with CH1, 1120 nM.
The corresponding values for `O=C(CCN1CCCC1)Nc1ccc2c(c1)C(=O)c1ccc(NC(=O)CCN3CCCC3)cc1C2=O` are 39000 nM, 1800 nM, 38000 nM and 49000 nM.
On the same counts, the results for `C[N+]1(CCC(=O)Nc2cccc3c2C(=O)c2cccc(NC(=O)CC[N+]4(C)CCCC4)c2C3=O)CCCC1` are 2200 nM, 8800 nM, 10000 nM and 2250 nM.
The corresponding values for `CC[N+](C)(CC)CCC(=O)Nc1cccc2c1C(=O)c1cccc(NC(=O)CC[N+](C)(CC)CC)c1C2=O` are 1900 nM, 16800 nM, 10000 nM and 2050 nM.
With `O=C(CCN1CCCC1)Nc1ccc(NC(=O)CCN2CCCC2)c2c1C(=O)c1ccccc1C2=O`, the values for the half-maximal inhibitory concentration (IC50) in the assay with A2780, with SK-OV-3 and with CH1 were 2.5 nM, 390 nM and 19 nM, respectively.
Take `CCN(CC)CCC(=O)Nc1ccc2c(c1)C(=O)c1ccc(NC(=O)CCN(CC)CC)cc1C2=O`: the IC50 in the assay on A2780 worked out at 2350 nM; in assay [1], 3500 nM; with SK-OV-3, 3150 nM; in the assay on CH1, 3150 nM.
For the molecule `C[N+](C)(C)CCC(=O)Nc1cccc2c1C(=O)c1c(NC(=O)CC[N+](C)(C)C)cccc1C2=O`, the 50% inhibitory concentration (IC50) in the assay with A2780 was 530 nM; in assay [1], 4400 nM; with SK-OV-3 it was 2200 nM; in the assay on CH1, 1400 nM.
On the same counts, the results for `CC[N+](C)(CC)CCC(=O)Nc1ccc2c(c1)C(=O)c1cc(NC(=O)CC[N+](C)(CC)CC)ccc1C2=O` are 330 nM, more than 20000 nM, 2000 nM and 1130 nM.
Turning to `O=C(CCN1CCCC1)Nc1cccc2c1C(=O)c1c(NC(=O)CCN3CCCC3)cccc1C2=O`, the IC50 in the assay on A2780 was 295 nM; with SK-OV-3 it was 1200 nM; in the assay on CH1, 1280 nM.
`CN(C)CCC(=O)Nc1ccc2c(c1)C(=O)c1ccc(NC(=O)CCN(C)C)cc1C2=O` yielded a 50% inhibitory concentration (IC50) in assay [1] of 4100 nM.
As to `O=C(CCN1CCCCC1)Nc1ccc2c(c1)C(=O)c1cc(NC(=O)CCN3CCCCC3)ccc1C2=O`, the concentration for half-maximal inhibition (IC50) in the assay with A2780 is 480 nM; in assay [1] it was 3100 nM; with SK-OV-3 it was 3700 nM; in the assay with CH1 it was 3150 nM.
For the molecule `CN(C)CCC(=O)Nc1ccc2c(c1)C(=O)c1cc(NC(=O)CCN(C)C)ccc1C2=O`, the 50% inhibitory concentration (IC50) was 2100 nM in the assay with A2780, 4700 nM in assay [1], 4150 nM in the assay on SK-OV-3 and 4400 nM with CH1.
The corresponding values for `CCN(CC)CCC(=O)Nc1ccc2c(c1)C(=O)c1cc(NC(=O)CCN(CC)CC)ccc1C2=O` are 2100 nM, 4300 nM, 7200 nM and 4600 nM.
With `O=C(CCN1CCOCC1)Nc1ccc2c(c1)C(=O)c1cc(NC(=O)CCN3CCOCC3)ccc1C2=O`, the IC50 in the assay with A2780 is 5300 nM; in assay [1], more than 50000 nM; in the assay with SK-OV-3, more than 100000 nM; in the assay on CH1 it was 7500 nM.

Usually IC50 stands for the concentration that gives 50% inhibition.

The values are drawn from ChEMBL document CHEMBL1131409, “Human telomerase inhibition by regioisomeric disubstituted amidoanthracene-9,10-diones” (J Med Chem, 1998).
